Tests used:
Mus musculus [1] = experiment: Serotonergic activity was determined by measuring the potentiation of 5-hydroxytryptophan in mice upon ip administration; format: functional
Outline: (§1)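 Drug was injected ip in distilled water/gum tragacanth to female CD1 mice (18-22 g) at multiple doses (7-20 mice/dose), 30 min before a threshold dose of L-5-HTP (200 mg/kg ip). Mice were held singly in small cages, and tremor was scored all-or-none over the 20 min after L-5-HTP.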

Mus musculus [2] = experiment: Antidepressant activity against reserpine induced ptosis in mice after intraperitoneal administration.; format: functional; settings: ip
Outline: (§2)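 Female CD1 mice (18-22 g) received the drug in distilled water/gum tragacanth ip at multiple doses (7-20 mice/dose), given together with reserpine (2 mg/kg iv). One hour later, palpebral ptosis (half or more of the lid closed) was scored all-or-none. Screening dose was at most 50% of the seizure threshold dose.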

Mus musculus [3] = experiment: Ability to modify turning behavior of mice after intraperitoneal administration; format: functional; settings: ip, read-out: MED
Outline: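 Female CD1 mice (25-30 g) were lesioned by stereotaxic injection of 6-OHDA (10 μg in 1 μL saline with 1 mg/mL ascorbic acid) into the right striatum under pentobarbitone (60 mg/kg ip). Seven days later, drug in distilled water/gum tragacanth was given ip at multiple doses (7-20 mice/dose). Ipsilateral turns were counted for 2 min starting 30 min post-dose.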

[4] = Acute toxicity in mice after intraperitoneal administration.; settings: mouse, in vivo, ip, LD50
Mus musculus [5] = experiment: Serotonergic activity by measuring the potentiation of 5-hydroxy tryptophan in mice upon ip administration; value ranges from 3.0-4.0; format: functional; outline: as §1
Mus musculus [6] = experiment: Compound was tested for antidepressant activity against reserpine induced ptosis in mice after intraperitoneal administration.; value ranges from 5.9-6.7; format: functional; settings: ip; outline: as §2
Mus musculus [7] = experiment: Compound was tested for antidepressant activity against reserpine induced ptosis in mice after intraperitoneal administration; value ranges from 1.8-4.1; format: functional; settings: ip; outline: as §2
Mus musculus [8] = experiment: Serotonergic activity by measuring the potentiation of 5-hydroxy tryptophan in mice upon ip administration; value ranges from 3-7.9.; format: functional; outline: as §1
Mus musculus [9] = experiment: Compound was tested for antidepressant activity against reserpine induced ptosis in mice after intraperitoneal administration.; value ranges from 24-55; format: functional; settings: ip; outline: as §2
Mus musculus [10] = experiment: Compound was tested for antidepressant activity against reserpine induced ptosis in mice after intraperitoneal administration.; value ranges from 11-16; format: functional; settings: ip; outline: as §2
Mus musculus [11] = experiment: Compound was tested for antidepressant activity against reserpine induced ptosis in mice after intraperitoneal administration.; value ranges from 11-34; format: functional; settings: ip; outline: as §2

Structure (SMILES)	ED50 (Mus musculus [1])	ED50 (Mus musculus [2])	minimal effective dose (Mus musculus [3])	LD50 [4]	other results
Clc1ccccc1Cc1cc(-c2ccccc2)nnc1NCCN1CCOCC1	> 50 mg/kg	> 50 mg/kg	10 mg/kg	95 mg/kg	–
Cc1cc(-c2ccccc2)nnc1NCCCCN	> 30 mg/kg	> 50 mg/kg	0.1 mg/kg	300 mg/kg	–
c1ccc(-c2ccc(NCCN3CCOCC3)nn2)cc1	–	–	0.5 mg/kg	250 mg/kg	ED50 (Mus musculus [5]): 3.7 mg/kg; ED50 (Mus musculus [6]): 6 mg/kg
CN(C)CCCN1c2ccccc2CCc2ccc(Cl)cc21 [CLOMIPRAMINE]	–	–	–	–	ED50 (Mus musculus [7]): 3.3 mg/kg; ED50 (Mus musculus [8]): 4.8 mg/kg
Cc1cc(-c2ccccc2)nnc1NCCCN	> 30 mg/kg	50 mg/kg	0.1 mg/kg	300 mg/kg	–
CNCCNc1nnc(-c2ccccc2)cc1C	≥ 30 mg/kg	–	2 mg/kg	> 200 mg/kg	ED50 (Mus musculus [9]): 36 mg/kg
Cc1cc(-c2ccccc2)nnc1NCC(C)N1CCOCC1 (stereo not given)	> 15 mg/kg	–	2 mg/kg	54 mg/kg	ED50 (Mus musculus [10]): 13 mg/kg
CCN(CC)CCNc1nnc(-c2ccccc2)cc1C	> 30 mg/kg	> 30 mg/kg	> 10 mg/kg	80 mg/kg	–
NC(=O)c1cc(-c2ccccc2)nnc1NCCN1CCOCC1	> 60 mg/kg	> 40 mg/kg	2 mg/kg	–	–
Cc1cc(C)c(NCCN2CCOCC2)nn1	> 50 mg/kg	> 50 mg/kg	> 10 mg/kg	> 100 mg/kg	–
CCc1cc(-c2ccccc2)nnc1NCCN1CCOCC1	> 10 mg/kg	> 10 mg/kg	2 mg/kg	31 mg/kg	–
Cc1cc(-c2ccccc2)nnc1NCCN1CCOCC1C (stereo not given)	30 mg/kg	–	> 2 mg/kg	110 mg/kg	ED50 (Mus musculus [11]): 20 mg/kg

Reference: ChEMBL document CHEMBL1124408, “3-aminopyridazine derivatives with atypical antidepressant, serotonergic, and dopaminergic activities” (J Med Chem, 1989)
